# Data reported in ChEMBL document CHEMBL1629465, “Efficient synthesis of novel 1,2,4-triazole fused acyclic and 21-28 membered macrocyclic and/or lariat macrocyclic oxaazathia crown compounds with potential antimicrobial activity” (2010).
# Key:
# Type in all cases: functional
# Penicillium italicum [1] = assay: Antimicrobial activity against Penicillium italicum RCMB 001018 at 1 mg/ml by agar diffusion technique; conditions: read-out: DIZ
# In short: (§1)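 Agar well diffusion. Test compounds and reference standard drugs were diluted to 5.0, 2.5 and 1.0 mg/mL and applied to 0.6 cm wells. Inhibition zone beyond the control was scored as 0 (no inhibition), + (0.1–0.5 cm), ++ (0.6–1.0 cm) or +++ (1.0–1.5 cm).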
# [2] = system: Syncephalastrum racemosum; assay: Antimicrobial activity against Syncephalastrum racemosum RCMB 016001 by twofold serial dilution method
# In short: (§2)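 MIC was determined by further twofold serial dilution across twelve levels, from 1000 down to 0.49. Strains were the same bacterial, yeast and fungal RCMB isolates used in the diffusion screen.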
# Escherichia coli [3] = assay: Antimicrobial activity against Escherichia coli RCMB 103001 at 2.5 mg/ml by agar diffusion technique; conditions: read-out: DIZ; in short: as §1
# Bacillus subtilis [4] = assay: Antimicrobial activity against Bacillus subtilis RCMB 101001 by twofold serial dilution method; in short: as §2
# [5] = system: Syncephalastrum racemosum; assay: Antimicrobial activity against Syncephalastrum racemosum RCMB 016001 at 2.5 mg/ml by agar diffusion technique; conditions: read-out: DIZ; in short: as §1
# Candida albicans [6] = assay: Antimicrobial activity against Candida albicans RCMB 005003 at 2.5 mg/ml by agar diffusion technique; conditions: read-out: DIZ; in short: as §1
# Aspergillus fumigatus [7] = assay: Antimicrobial activity against Aspergillus fumigatus RCMB 002008 at 1 mg/ml by agar diffusion technique; conditions: read-out: DIZ; in short: as §1
# Staphylococcus aureus [8] = assay: Antimicrobial activity against Staphylococcus aureus RCMB 106001 at 5 mg/ml by agar diffusion technique; conditions: read-out: DIZ; in short: as §1
# Pseudomonas aeruginosa [9] = assay: Antimicrobial activity against Pseudomonas aeruginosa RCMB 102002 at 1 mg/ml by agar diffusion technique; conditions: read-out: DIZ; in short: as §1
# Aspergillus fumigatus [10] = assay: Antimicrobial activity against Aspergillus fumigatus RCMB 002008 at 2.5 mg/ml by agar diffusion technique; conditions: read-out: DIZ; in short: as §1
# Candida albicans [11] = assay: Antimicrobial activity against Candida albicans RCMB 005003 at 5 mg/ml by agar diffusion technique; conditions: read-out: DIZ; in short: as §1
# Escherichia coli [12] = assay: Antimicrobial activity against Escherichia coli RCMB 103001 by twofold serial dilution method; in short: as §2
# Pseudomonas aeruginosa [13] = assay: Antimicrobial activity against Pseudomonas aeruginosa RCMB 102002 at 5 mg/ml by agar diffusion technique; conditions: read-out: DIZ; in short: as §1
# Penicillium italicum [14] = assay: Antimicrobial activity against Penicillium italicum RCMB 001018 by twofold serial dilution method; in short: as §2
# Staphylococcus aureus [15] = assay: Antimicrobial activity against Staphylococcus aureus RCMB 106001 at 2.5 mg/ml by agar diffusion technique; conditions: read-out: DIZ; in short: as §1
# Penicillium italicum [16] = assay: Antimicrobial activity against Penicillium italicum RCMB 001018 at 2.5 mg/ml by agar diffusion technique; conditions: read-out: DIZ; in short: as §1
# Pseudomonas aeruginosa [17] = assay: Antimicrobial activity against Pseudomonas aeruginosa RCMB 102002 at 2.5 mg/ml by agar diffusion technique; conditions: read-out: DIZ; in short: as §1
# Escherichia coli [18] = assay: Antimicrobial activity against Escherichia coli RCMB 103001 at 1 mg/ml by agar diffusion technique; conditions: read-out: DIZ; in short: as §1
# Candida albicans [19] = assay: Antimicrobial activity against Candida albicans RCMB 005003 at 1 mg/ml by agar diffusion technique; conditions: read-out: DIZ; in short: as §1
# Staphylococcus aureus [20] = assay: Antimicrobial activity against Staphylococcus aureus RCMB 106001 at 1 mg/ml by agar diffusion technique; conditions: read-out: DIZ; in short: as §1
# Bacillus subtilis [21] = assay: Antimicrobial activity against Bacillus subtilis RCMB 101001 at 2.5 mg/ml by agar diffusion technique; conditions: read-out: DIZ; in short: as §1
# Aspergillus fumigatus [22] = assay: Antimicrobial activity against Aspergillus fumigatus RCMB 002008 by twofold serial dilution method; in short: as §2
# [23] = system: Syncephalastrum racemosum; assay: Antimicrobial activity against Syncephalastrum racemosum RCMB 016001 at 1 mg/ml by agar diffusion technique; conditions: read-out: DIZ; in short: as §1
# Bacillus subtilis [24] = assay: Antimicrobial activity against Bacillus subtilis RCMB 101001 at 1 mg/ml by agar diffusion technique; conditions: read-out: DIZ; in short: as §1
# Candida albicans [25] = assay: Antimicrobial activity against Candida albicans RCMB 005003 by twofold serial dilution method; in short: as §2
# Bacillus subtilis [26] = assay: Antimicrobial activity against Bacillus subtilis RCMB 101001 at 5 mg/ml by agar diffusion technique; conditions: read-out: DIZ; in short: as §1
# [27] = system: Syncephalastrum racemosum; assay: Antimicrobial activity against Syncephalastrum racemosum RCMB 016001 at 5 mg/ml by agar diffusion technique; conditions: read-out: DIZ; in short: as §1
# Pseudomonas aeruginosa [28] = assay: Antimicrobial activity against Pseudomonas aeruginosa RCMB 102002 by twofold serial dilution method; in short: as §2
# Aspergillus fumigatus [29] = assay: Antimicrobial activity against Aspergillus fumigatus RCMB 002008 at 5 mg/ml by agar diffusion technique; conditions: read-out: DIZ; in short: as §1
# Staphylococcus aureus [30] = assay: Antimicrobial activity against Staphylococcus aureus RCMB 106001 by twofold serial dilution method; in short: as §2
# Escherichia coli [31] = assay: Antimicrobial activity against Escherichia coli RCMB 103001 at 5 mg/ml by agar diffusion technique; conditions: read-out: DIZ; in short: as §1
# Penicillium italicum [32] = assay: Antimicrobial activity against Penicillium italicum RCMB 001018 at 5 mg/ml by agar diffusion technique; conditions: read-out: DIZ; in short: as §1
# [33] = Escherichia coli, RCMB 103001, read-out: MIC
Compound,zone of inhibition at 1000 µg/mL (Penicillium italicum [1]) [mm],zone of inhibition at 2500 µg/mL (Escherichia coli [3]) [mm],zone of inhibition at 2500 µg/mL [5] [mm],zone of inhibition at 2500 µg/mL (Candida albicans [6]) [mm],zone of inhibition at 1000 µg/mL (Aspergillus fumigatus [7]) [mm],zone of inhibition at 5000 µg/mL (Staphylococcus aureus [8]) [mm],zone of inhibition at 1000 µg/mL (Pseudomonas aeruginosa [9]) [mm],zone of inhibition at 2500 µg/mL (Aspergillus fumigatus [10]) [mm],zone of inhibition at 5000 µg/mL (Candida albicans [11]) [mm],zone of inhibition at 5000 µg/mL (Pseudomonas aeruginosa [13]) [mm],zone of inhibition at 2500 µg/mL (Staphylococcus aureus [15]) [mm],zone of inhibition at 2500 µg/mL (Penicillium italicum [16]) [mm],zone of inhibition at 2500 µg/mL (Pseudomonas aeruginosa [17]) [mm],zone of inhibition at 1000 µg/mL (Escherichia coli [18]) [mm],zone of inhibition at 1000 µg/mL (Candida albicans [19]) [mm],zone of inhibition at 1000 µg/mL (Staphylococcus aureus [20]) [mm],zone of inhibition at 2500 µg/mL (Bacillus subtilis [21]) [mm],zone of inhibition at 1000 µg/mL [23] [mm],zone of inhibition at 1000 µg/mL (Bacillus subtilis [24]) [mm],zone of inhibition at 5000 µg/mL (Bacillus subtilis [26]) [mm],further results
OC(COc1ccccc1/C=N\n1c(-c2cccnc2)n[nH]c1=S)COc1ccccc1/C=N\n1c(-c2cccnc2)n[nH]c1=S,6,1,1,0,0,0,0,0,0,0,0,6,0,0,0,0,1,0,1,,"MIC [2]: 250 µg/mL; MIC ([2]; Syncephalastrum racemosum, RCMB 016001, read-out: MIC): 250 µg/mL; MIC (Bacillus subtilis [4]): 250 µg/mL; MIC (Bacillus subtilis [4]; Bacillus subtilis, RCMB 101001, read-out: MIC): 250 µg/mL; MIC (Escherichia coli [12]): 250 µg/mL; MIC (Escherichia coli [12]; [33]): 250 µg/mL; MIC (Penicillium italicum [14]): 250 µg/mL; MIC (Aspergillus fumigatus [22]): 250 µg/mL; MIC (Aspergillus fumigatus [22]; Aspergillus fumigatus, RCMB 002008, read-out: MIC): 250 µg/mL"
C1=N\n2c(nnc2-c2cccnc2)SCCCCSc2nnc(-c3cccnc3)n2/N=C\c2ccccc2OCCCCOc2ccccc2/1,0,1,0,1,0,,0,0,,,1,0,0,1,0,1,0,0,0,0,"MIC (Escherichia coli [12]; [33]): 250 µg/mL; MIC (Candida albicans [25]): 250 µg/mL; MIC (Candida albicans [25]; Candida albicans, RCMB 005003, read-out: MIC): 250 µg/mL; zone of inhibition at 5000 µg/mL [27]: 0 mm; MIC (Pseudomonas aeruginosa [28]): 250 µg/mL; MIC (Pseudomonas aeruginosa [28]; Pseudomonas aeruginosa, RCMB 102002, read-out: MIC): 250 µg/mL; zone of inhibition at 5000 µg/mL (Aspergillus fumigatus [29]): 0 mm; MIC (Staphylococcus aureus [30]): 250 µg/mL; MIC (Staphylococcus aureus [30]; Staphylococcus aureus, RCMB 106001, read-out: MIC): 250 µg/mL"
OC1COc2ccccc2CNn2c(nnc2-c2cccnc2)SCCCSc2nnc(-c3cccnc3)n2NCc2ccccc2OC1,0,0,0,0,0,0,0,0,0,0,0,0,0,0,0,0,6,0,1,6,zone of inhibition at 5000 µg/mL (Escherichia coli [31]): 0 mm; zone of inhibition at 5000 µg/mL (Penicillium italicum [32]): 0 mm; zone of inhibition at 5000 µg/mL [27]: 0 mm; zone of inhibition at 5000 µg/mL (Aspergillus fumigatus [29]): 0 mm
O=C(N[C@H](CO)[C@H](O)c1ccc([N+](=O)[O-])cc1)C(Cl)Cl [CHLORAMPHENICOL],6,6,10,6,6,6,6,10,6,10,6,10,10,6,6,6,10,10,6,10,zone of inhibition at 5000 µg/mL (Escherichia coli [31]): 6 mm; zone of inhibition at 5000 µg/mL (Penicillium italicum [32]): 10 mm; zone of inhibition at 5000 µg/mL [27]: 10 mm; zone of inhibition at 5000 µg/mL (Aspergillus fumigatus [29]): 10 mm
CN(C/C=C/C#CC(C)(C)C)Cc1cccc2ccccc12 [TERBINAFINE],6,6,10,6,6,6,6,10,6,10,6,10,10,6,6,6,10,10,6,10,zone of inhibition at 5000 µg/mL (Escherichia coli [31]): 6 mm; zone of inhibition at 5000 µg/mL (Penicillium italicum [32]): 10 mm; zone of inhibition at 5000 µg/mL [27]: 10 mm; zone of inhibition at 5000 µg/mL (Aspergillus fumigatus [29]): 10 mm
